Source: ChEMBL document CHEMBL4118021, “Studies of TAK1-centered polypharmacology with novel covalent TAK1 inhibitors” (Bioorg Med Chem, 2017)
Blank lines part the entries; values can stand above or below the compound they belong to. The source made the active and inactive calls. No cut-off for these calls is given here.

Assays:
[1] = target: Eukaryotic translation initiation factor 2-alpha kinase 3 (Homo sapiens) (UniProt Q9NZJ5); experiment: Inhibition of PEK in human SKCO1 cells at 1 uM after 4 hrs using biotin labeled DLKPSNIFFTMDDVVK probe by mass-spectrometric analysis relative to control; format: cell-based
[2] = target: Dual specificity mitogen-activated protein kinase kinase 1 (Homo sapiens) (UniProt Q02750); experiment: Inhibition of full length human MEK1 (1 to 393 residues) expressed in mammalian expression system assessed as enzyme activity at 1 uM by KINOMEScan assay relative to control; design: scale not given: the % may be the effect or the level left
Dual specificity mitogen-activated protein kinase kinase 1 (Homo sapiens), sequence (Q02750 whole entry, the tested form may be a part): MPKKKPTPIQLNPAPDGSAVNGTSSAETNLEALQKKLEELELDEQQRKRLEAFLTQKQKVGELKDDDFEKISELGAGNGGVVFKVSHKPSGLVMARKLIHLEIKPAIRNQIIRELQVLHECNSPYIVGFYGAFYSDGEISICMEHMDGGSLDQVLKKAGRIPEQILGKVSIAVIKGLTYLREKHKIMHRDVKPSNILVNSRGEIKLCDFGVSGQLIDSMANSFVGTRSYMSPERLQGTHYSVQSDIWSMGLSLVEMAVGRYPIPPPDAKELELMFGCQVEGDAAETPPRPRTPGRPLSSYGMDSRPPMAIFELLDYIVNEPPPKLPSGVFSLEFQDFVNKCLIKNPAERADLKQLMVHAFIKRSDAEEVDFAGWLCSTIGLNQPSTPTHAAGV
Summary of the method: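 In vitro ATP-site competition binding assay (KinomeScan) across a panel of 456 kinases. Compound was tested at 1 and 10 μM. The read-out is the binding inhibition score relative to control.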

[3] = target: TGF-beta receptor type-2 (Homo sapiens) (UniProt P37173); experiment: Inhibition of human TGFBR2 (218 to 567 residues) expressed in bacterial expression system assessed as enzyme activity at 10 uM by KINOMEScan assay relative to control; design: scale not given: the % may be the effect or the level left
TGF-beta receptor type-2 (Homo sapiens), sequence (P37173 whole entry, the tested form may be a part): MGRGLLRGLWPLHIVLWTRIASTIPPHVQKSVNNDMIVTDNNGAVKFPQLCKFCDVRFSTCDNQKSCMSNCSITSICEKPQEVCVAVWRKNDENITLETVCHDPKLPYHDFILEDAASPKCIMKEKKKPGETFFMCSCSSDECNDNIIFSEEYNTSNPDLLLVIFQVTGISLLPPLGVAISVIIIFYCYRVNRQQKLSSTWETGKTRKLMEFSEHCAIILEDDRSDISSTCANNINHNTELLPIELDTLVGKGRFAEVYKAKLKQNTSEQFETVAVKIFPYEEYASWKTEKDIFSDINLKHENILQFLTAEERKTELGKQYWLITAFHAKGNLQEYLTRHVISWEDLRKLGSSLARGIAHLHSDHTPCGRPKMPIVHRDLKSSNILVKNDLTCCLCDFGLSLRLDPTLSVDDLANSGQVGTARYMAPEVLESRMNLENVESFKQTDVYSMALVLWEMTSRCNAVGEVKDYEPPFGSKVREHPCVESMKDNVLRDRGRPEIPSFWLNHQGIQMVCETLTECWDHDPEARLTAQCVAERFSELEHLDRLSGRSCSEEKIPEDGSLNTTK
Summary of the method: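 In vitro ATP-site competition binding assay across a panel of 456 kinases, with compound tested at 1 and 10 μM.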

[4] = target: Translocon-associated protein subunit delta (Homo sapiens) (UniProt P51571); experiment: Binding affinity to SSR4 in human NCI-H23 cells at 1 uM by mass spectrometry based pull down assay; format: cell-based
Translocon-associated protein subunit delta (Homo sapiens), sequence (P51571 whole entry): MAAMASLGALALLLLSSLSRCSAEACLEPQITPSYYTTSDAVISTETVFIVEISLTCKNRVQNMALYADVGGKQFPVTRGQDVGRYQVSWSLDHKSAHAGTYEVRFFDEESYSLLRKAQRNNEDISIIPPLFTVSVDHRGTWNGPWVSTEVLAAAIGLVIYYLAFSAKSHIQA

[5] = target: 14-3-3 protein sigma (Homo sapiens) (UniProt P31947); experiment: Binding affinity to SFN in human NCI-H23 cells at 1 uM by mass spectrometry based pull down assay; format: cell-based
14-3-3 protein sigma (Homo sapiens), sequence (P31947 whole entry): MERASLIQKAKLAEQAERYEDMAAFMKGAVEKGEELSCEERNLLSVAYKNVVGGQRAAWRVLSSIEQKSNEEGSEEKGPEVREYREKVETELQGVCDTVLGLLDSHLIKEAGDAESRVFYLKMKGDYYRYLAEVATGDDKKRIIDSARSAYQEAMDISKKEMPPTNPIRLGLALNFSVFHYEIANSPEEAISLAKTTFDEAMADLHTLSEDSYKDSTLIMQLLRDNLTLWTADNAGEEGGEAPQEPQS

[6] = target: Tubulin alpha-1A chain (Homo sapiens) (UniProt Q71U36); experiment: Binding affinity to TUBA1A in human NCI-H23 cells at 1 uM by mass spectrometry based pull down assay; format: cell-based
[7] = target: Dolichyl-diphosphooligosaccharide--protein glycosyltransferase subunit 1 (Homo sapiens) (UniProt P04843); experiment: Binding affinity to RPN1 in human NCI-H23 cells at 1 uM by mass spectrometry based pull down assay; format: cell-based
Dolichyl-diphosphooligosaccharide--protein glycosyltransferase subunit 1 (Homo sapiens), sequence (P04843 whole entry): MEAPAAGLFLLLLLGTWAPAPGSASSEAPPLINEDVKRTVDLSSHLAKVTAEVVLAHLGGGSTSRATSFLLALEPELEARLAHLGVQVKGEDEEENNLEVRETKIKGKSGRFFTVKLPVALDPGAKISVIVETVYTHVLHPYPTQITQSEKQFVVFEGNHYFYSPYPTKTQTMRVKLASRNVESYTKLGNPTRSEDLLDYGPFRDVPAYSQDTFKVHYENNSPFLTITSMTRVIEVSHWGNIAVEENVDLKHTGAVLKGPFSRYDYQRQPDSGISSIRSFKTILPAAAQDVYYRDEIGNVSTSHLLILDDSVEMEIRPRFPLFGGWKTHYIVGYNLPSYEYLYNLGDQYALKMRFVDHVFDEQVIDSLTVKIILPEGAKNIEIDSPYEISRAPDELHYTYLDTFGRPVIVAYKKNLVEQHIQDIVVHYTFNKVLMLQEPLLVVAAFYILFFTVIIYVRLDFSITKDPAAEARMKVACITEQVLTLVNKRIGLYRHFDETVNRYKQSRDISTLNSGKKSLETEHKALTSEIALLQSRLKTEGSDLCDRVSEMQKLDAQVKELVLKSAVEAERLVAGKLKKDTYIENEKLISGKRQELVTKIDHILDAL

[8] = target: Bifunctional glutamate/proline--tRNA ligase (Homo sapiens) (UniProt P07814); experiment: Binding affinity to EPRS in human NCI-H23 cells at 1 uM by mass spectrometry based pull down assay; format: cell-based
[9] = target: Myeloid leukemia factor 2 (Homo sapiens) (UniProt Q15773); experiment: Binding affinity to MLF2 in human NCI-H23 cells at 1 uM by mass spectrometry based pull down assay; format: cell-based
[10] = target: Glutamine--fructose-6-phosphate aminotransferase [isomerizing] 1 (Homo sapiens) (UniProt Q06210); experiment: Binding affinity to GFPT1 in human NCI-H23 cells at 1 uM by mass spectrometry based pull down assay; format: cell-based
Glutamine--fructose-6-phosphate aminotransferase [isomerizing] 1 (Homo sapiens), sequence (Q06210 whole entry): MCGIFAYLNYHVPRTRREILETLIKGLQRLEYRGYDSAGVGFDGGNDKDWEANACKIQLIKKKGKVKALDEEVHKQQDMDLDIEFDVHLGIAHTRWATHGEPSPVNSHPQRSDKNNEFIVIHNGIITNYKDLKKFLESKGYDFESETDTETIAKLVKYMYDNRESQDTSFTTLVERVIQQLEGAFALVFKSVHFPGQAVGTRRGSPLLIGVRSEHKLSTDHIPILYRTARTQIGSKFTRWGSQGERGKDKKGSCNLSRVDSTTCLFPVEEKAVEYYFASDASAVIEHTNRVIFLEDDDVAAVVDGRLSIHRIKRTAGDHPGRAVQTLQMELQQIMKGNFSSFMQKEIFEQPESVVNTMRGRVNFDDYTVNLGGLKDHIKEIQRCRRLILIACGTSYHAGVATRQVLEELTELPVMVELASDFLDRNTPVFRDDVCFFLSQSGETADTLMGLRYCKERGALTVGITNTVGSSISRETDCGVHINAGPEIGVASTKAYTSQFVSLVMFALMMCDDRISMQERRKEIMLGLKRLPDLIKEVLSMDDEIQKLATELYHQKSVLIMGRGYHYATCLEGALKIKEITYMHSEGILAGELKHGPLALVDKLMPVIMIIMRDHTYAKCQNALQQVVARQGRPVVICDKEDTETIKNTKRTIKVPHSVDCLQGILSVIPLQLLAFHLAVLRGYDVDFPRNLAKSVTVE

[11] = target: Kelch-like ECH-associated protein 1 (Homo sapiens) (UniProt Q14145); experiment: Binding affinity to KEAP1 in human NCI-H23 cells at 1 uM by mass spectrometry based pull down assay; format: cell-based
[12] = target: Inosine-5'-monophosphate dehydrogenase 2 (Homo sapiens) (UniProt P12268); experiment: Binding affinity to IMPDH2 in human NCI-H23 cells at 1 uM by mass spectrometry based pull down assay; format: cell-based
[13] = target: ADP-ribosylation factor-like protein 8B (Homo sapiens) (UniProt Q9NVJ2); experiment: Binding affinity to ARL8B in human NCI-H358 cells at 1 uM by mass spectrometry based pull down assay; format: cell-based
ADP-ribosylation factor-like protein 8B (Homo sapiens), sequence (Q9NVJ2 whole entry): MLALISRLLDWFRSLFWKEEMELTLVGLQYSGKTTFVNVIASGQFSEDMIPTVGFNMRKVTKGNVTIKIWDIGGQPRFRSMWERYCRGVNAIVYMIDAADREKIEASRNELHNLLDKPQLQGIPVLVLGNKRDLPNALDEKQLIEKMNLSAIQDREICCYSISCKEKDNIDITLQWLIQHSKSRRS

[14] = target: T1, 80S Ribosome (Homo sapiens) (UniProt P08865+P42677+P62753+P15880+P23396+P61247+P62701+P22090+P46782+P62081+P62241+P46781+P46783+P62280+P25398+P62277+P62263+P62841+P62244+P62249+P08708+P62269+P39019+P60866+P63220+P62266+P62847+P62851+P62854+P62979+P62857+P62273+P62861+P39023+P36578+P46777+Q02878+P18124+P62424+P62917+P32969+P27635+P62906+P62913+P30050+P26373+P40429+P50914+P61313+P18621+Q07020+Q02543+P84098+P46778+P35268+P62829+P62750+P83731+P61254+P61353+P46776+P46779+P47914+P62888+P62899+P62910+P49207+P42766+P18077+Q9Y3U8+P83881+P61927+P61513+P63173+P62891+P62945+P05388+P05386); experiment: Binding affinity to RPS24 in human NCI-H358 cells at 1 uM by mass spectrometry based pull down assay; format: cell-based
[15] = target: Trifunctional enzyme subunit alpha, mitochondrial (Homo sapiens) (UniProt P40939); experiment: Binding affinity to HADHA in human NCI-H358 cells at 1 uM by mass spectrometry based pull down assay; format: cell-based
[16] = target: T1, 80S Ribosome (Homo sapiens); experiment: Binding affinity to RPL10 in human NCI-H358 cells at 1 uM by mass spectrometry based pull down assay; format: cell-based
[17] = target: Delta-1-pyrroline-5-carboxylate synthase (Homo sapiens) (UniProt P54886); experiment: Binding affinity to ALDH18A1 in human NCI-H358 cells at 1 uM by mass spectrometry based pull down assay; format: cell-based
Summary of the method: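 NCI-H23 or NCI-H358 cells were grown and lysed. Lysates were incubated overnight at 4 °C with 1 μM biotinylated covalent probe or DMSO, then pulled down on streptavidin beads. Proteins were run on polyacrylamide gels and stained with Coomassie. Bands were excised, digested and identified by mass spectrometry.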

[18] = target: Importin-5 (Homo sapiens) (UniProt O00410); experiment: Binding affinity to IPO5 in human NCI-H358 cells at 1 uM by mass spectrometry based pull down assay; format: cell-based
Importin-5 (Homo sapiens), sequence (O00410 whole entry): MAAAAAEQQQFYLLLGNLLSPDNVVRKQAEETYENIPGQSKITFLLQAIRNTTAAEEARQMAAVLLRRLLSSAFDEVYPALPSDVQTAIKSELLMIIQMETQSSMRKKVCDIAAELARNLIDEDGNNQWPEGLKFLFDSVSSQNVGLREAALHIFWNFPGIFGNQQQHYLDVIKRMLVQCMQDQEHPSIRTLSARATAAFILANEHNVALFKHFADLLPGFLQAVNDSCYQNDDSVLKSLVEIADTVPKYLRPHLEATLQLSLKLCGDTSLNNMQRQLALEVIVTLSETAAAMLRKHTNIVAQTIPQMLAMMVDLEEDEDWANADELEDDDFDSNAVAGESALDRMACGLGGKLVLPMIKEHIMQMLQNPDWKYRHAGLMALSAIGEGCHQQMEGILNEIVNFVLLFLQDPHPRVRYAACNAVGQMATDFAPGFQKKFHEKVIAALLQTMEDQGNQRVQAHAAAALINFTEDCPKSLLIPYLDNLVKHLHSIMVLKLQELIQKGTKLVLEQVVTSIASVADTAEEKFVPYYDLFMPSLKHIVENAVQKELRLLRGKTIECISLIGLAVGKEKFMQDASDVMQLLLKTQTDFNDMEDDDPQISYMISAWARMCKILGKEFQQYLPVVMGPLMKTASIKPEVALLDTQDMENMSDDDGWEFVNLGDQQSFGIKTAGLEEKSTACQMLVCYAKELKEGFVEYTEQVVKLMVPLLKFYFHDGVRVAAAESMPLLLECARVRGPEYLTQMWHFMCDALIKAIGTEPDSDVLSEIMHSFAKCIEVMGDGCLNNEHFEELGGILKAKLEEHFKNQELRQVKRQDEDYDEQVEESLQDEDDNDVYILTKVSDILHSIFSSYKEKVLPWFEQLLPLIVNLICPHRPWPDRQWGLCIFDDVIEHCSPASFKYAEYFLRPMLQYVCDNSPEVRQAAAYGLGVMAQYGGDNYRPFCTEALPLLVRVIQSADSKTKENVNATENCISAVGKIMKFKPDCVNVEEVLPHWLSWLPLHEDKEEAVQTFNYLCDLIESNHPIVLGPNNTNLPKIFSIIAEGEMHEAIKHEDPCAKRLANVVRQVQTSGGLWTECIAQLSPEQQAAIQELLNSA

[19] = target: Ras-related protein Rab-22A (Homo sapiens) (UniProt Q9UL26); experiment: Binding affinity to RAB22A in human NCI-H358 cells at 1 uM by mass spectrometry based pull down assay; format: cell-based
Ras-related protein Rab-22A (Homo sapiens), sequence (Q9UL26 whole entry): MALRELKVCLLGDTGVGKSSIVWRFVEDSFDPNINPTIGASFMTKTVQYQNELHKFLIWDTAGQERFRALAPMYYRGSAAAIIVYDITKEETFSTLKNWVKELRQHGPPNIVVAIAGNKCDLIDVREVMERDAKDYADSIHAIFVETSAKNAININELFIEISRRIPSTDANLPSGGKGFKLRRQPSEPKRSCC

[20] = target: Kinesin-like protein KIF15 (Homo sapiens) (UniProt Q9NS87); experiment: Binding affinity to KIF15 in human NCI-H358 cells at 1 uM by mass spectrometry based pull down assay; format: cell-based
Vigilin (Homo sapiens) = Vigilin (Homo sapiens) (UniProt Q00341); experiment: Binding affinity to HDLBP in human NCI-H358 cells at 1 uM by mass spectrometry based pull down assay; format: cell-based
[21] = target: Leucine-rich repeat flightless-interacting protein 1 (Homo sapiens) (UniProt Q32MZ4); experiment: Binding affinity to LRRFIP1 in human NCI-H358 cells at 1 uM by mass spectrometry based pull down assay; format: cell-based
Leucine-rich repeat flightless-interacting protein 1 (Homo sapiens), sequence (Q32MZ4 whole entry): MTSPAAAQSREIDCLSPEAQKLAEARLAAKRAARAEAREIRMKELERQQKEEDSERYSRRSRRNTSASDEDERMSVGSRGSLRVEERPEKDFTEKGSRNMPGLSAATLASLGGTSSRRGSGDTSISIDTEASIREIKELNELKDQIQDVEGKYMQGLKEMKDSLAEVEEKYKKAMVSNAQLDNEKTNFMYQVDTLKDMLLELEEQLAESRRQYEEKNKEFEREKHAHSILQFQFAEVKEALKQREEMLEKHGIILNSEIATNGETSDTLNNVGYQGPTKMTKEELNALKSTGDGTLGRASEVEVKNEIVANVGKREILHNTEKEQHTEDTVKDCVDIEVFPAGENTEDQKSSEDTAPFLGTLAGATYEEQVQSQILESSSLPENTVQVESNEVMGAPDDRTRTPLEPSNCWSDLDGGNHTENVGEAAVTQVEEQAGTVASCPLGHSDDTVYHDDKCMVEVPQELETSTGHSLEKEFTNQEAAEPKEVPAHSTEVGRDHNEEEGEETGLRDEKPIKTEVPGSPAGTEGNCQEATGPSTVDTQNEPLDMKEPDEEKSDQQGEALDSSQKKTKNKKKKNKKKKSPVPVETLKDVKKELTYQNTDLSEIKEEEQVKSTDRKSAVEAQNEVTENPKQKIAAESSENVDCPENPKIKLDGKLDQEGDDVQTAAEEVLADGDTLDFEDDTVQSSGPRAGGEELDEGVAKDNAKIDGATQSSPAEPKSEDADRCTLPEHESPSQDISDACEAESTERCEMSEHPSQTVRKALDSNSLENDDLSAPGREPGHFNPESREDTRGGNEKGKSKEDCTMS

[22] = target: Polymeric immunoglobulin receptor (Homo sapiens) (UniProt P01833); experiment: Binding affinity to PIGR in human NCI-H358 cells at 1 uM by mass spectrometry based pull down assay; format: cell-based
[23] = target: Actin-related protein 2/3 complex subunit 1B (Homo sapiens) (UniProt O15143); experiment: Binding affinity to ARPC1B in human NCI-H358 cells at 1 uM by mass spectrometry based pull down assay; format: cell-based
[24] = target: T1, 80S Ribosome (Homo sapiens); experiment: Binding affinity to RPS2 in human NCI-H358 cells at 1 uM by mass spectrometry based pull down assay; format: cell-based

SMILES: COc1cc(O)c2c(c1)/C=C/C[C@H](O)[C@H](O)C(=O)/C=C\C[C@H](C)OC2=O
inhibition [1]: -10%
Activity [2]: 0.65%
Activity [3]: 0.9%

Activity [4]: Active
Activity [5]: Active
Activity [6]: Active
Activity [7]: Active
Activity [8]: Active
Activity [9]: Active
Activity [10]: Active
Activity [11]: Active
Activity [12]: Active
Activity [13]: Active
Activity [14]: Active
Activity [15]: Active
Activity [16]: Active
Activity [17]: Active
Activity [18]: Active
Activity [19]: Active
Activity [20]: Active
Activity (Vigilin (Homo sapiens)): Active
Activity [21]: Active
Activity [22]: Active
Activity [23]: Active
Activity [24]: Active
SMILES: C=CC(=O)Nc1ccccc1Nc1nc(Nc2ccc(N3CCN(CCOCCOCCOCCNC(=O)CCCC[C@@H]4SC[C@@H]5NC(=O)N[C@@H]54)CC3)cc2)ncc1Cl
